The source of these data is paper PMC6847989 (International Journal of Nanomedicine, 2019).

A short description of data set [1]: In vitro drug release / dissolution in PBS buffer. The following applies: PBS 150 mM, pH 7.4, 37°C, 72 hrs. The format is physicochemical. A digest of the protocol:
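Release was by dialysis (3500 MWCO bag) into 20 mL PBS. Test powder (1.0 mg) was dispersed in 5 mL PBS at 37°C, or loaded hydrogel (250 μL) was placed in the bag. At set times 3 mL of outer buffer was withdrawn and replaced with fresh buffer. IGUR was quantified by UV absorbance at 309 nm.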

For data set [2], the system named is RA-FLS. Description: MTS cell proliferation assay. The format is cell-based, human. The following applies: 48 hr. A digest of the protocol:
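Primary RA-FLS were grown from explants of patients' synovial tissue in DMEM/20% FBS and used at passages 3–6. Cells were seeded at 3×10³ cells/100 μL and allowed to adhere overnight. They were exposed for 48 h to test compound at 40, 80, 160 or 320 μg/mL in 10% FBS high-glucose DMEM, alongside medium, PBS or blank-gel controls. After MTS for 2 h, absorbance was read at 490 nm, with six replicate wells per group.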
(In general: Formazan colour is commonly taken as a measure of viable cells.)

For data set [3], the system named is RA-FLS. Description: Transwell migration assay. The format is cell-based, human. As to conditions: 320 μg/mL, 48 hrs. The method, boiled down:
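RA-FLS (3×10³ cells/100 μL) in serum-free medium were placed in the upper chamber of 8-μm transwells with test compound (40–320 μg/mL). The lower chamber held 10% FBS as chemoattractant. After 48 h at 37°C, non-migrated cells were swabbed off. Underside cells were fixed in 4% paraformaldehyde for 30 min at room temperature, stained with 0.1% crystal violet, and counted in 5 random fields; three independent experiments.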

For data set [4], the system named is RA-FLS. As to the kind of experiment: Matrigel transwell invasion assay. The format is cell-based, human. As to conditions: 320 μg/mL, 48 hrs. The method, boiled down:
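Transwell inserts were coated with Matrigel diluted in cold serum-free medium (medium:Matrigel 5:1) and incubated overnight. RA-FLS (3×10³ cells/100 μL) in serum-free medium plus test compound (40–320 μg/mL) were placed above 10% FBS for 48 h at 37°C. Invaded cells were fixed in 4% paraformaldehyde, stained with crystal violet, and counted in 5 random fields; three independent replicates.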

Data set [5] can be described thus: In vivo pharmacokinetics, plasma concentration by HPLC. The following applies: female, Lewis, rat, po, 10 mg/kg. Set-up: species or system female Lewis rats. The method, boiled down:
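Healthy female Lewis rats (150 ± 10 g, 6 weeks) received a single oral 10 mg/kg dose of test compound suspended in 0.5% sodium CMC in water. Heparinized blood was drawn at 10 and 30 min and at 1, 2, 3, 4, 6, 8, 12, 18 and 24 h. Plasma drug was measured by HPLC, and parameters were calculated from the concentration–time curve.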

Data set [6] has as its system collagen-induced arthritis (CIA) rats. Description: Therapeutic efficacy in collagen-induced arthritis. The format is in vivo, female Lewis rats. As to conditions: 10 mg/kg intragastrically daily. The method, boiled down: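 Female Lewis rats (150 ± 10 g, 6 weeks) given bovine type II collagen in complete Freund's adjuvant (400 μg collagen s.c.), reboosted day 7 with incomplete adjuvant. Test compound in 0.5% CMC, 10 mg/kg intragastric daily for 21 days; n = 7 per group, untreated CIA and healthy rats as controls. Every 3 days, two researchers record weight, ankle diameter and arthritis index (each paw 0–4, maximum 16).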

The test system is the same in data set [7]. Description: Histological evaluation of ankle joints of CIA rats. As to conditions: 10 mg/kg intragastrically daily, 21 days. The format is in vivo, female Lewis rats. A digest of the protocol: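 CIA was induced in female Lewis rats (150 ± 10 g, 6 weeks) by s.c. injection of bovine type II collagen emulsified in complete Freund's adjuvant (400 μg collagen), then boosted 7 days later with collagen in incomplete adjuvant. Oral test compound was given in 0.5% CMC for 21 days (n = 7). Right ankles were fixed, decalcified, paraffin-embedded, and stained with H&E and safranin O–fast green. Sections were given a Mankin score (5 grades) over multiple fields. Groups were compared by Mann–Whitney U or ANOVA.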

The next data set concerns IL-6. Description: ELISA of IL-6 in serum and synovial homogenate supernatant of CIA rats. The format is in vivo, female Lewis rats. As to conditions: 10 mg/kg intragastrically daily, 21 days. The method, boiled down:
(§1)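 Female Lewis rats; CIA from bovine type II collagen in complete Freund's adjuvant (400 μg collagen s.c.), boosted day 7 with incomplete adjuvant. Test compound in 0.5% CMC, 10 mg/kg intragastric daily, 21 days; n = 7, untreated CIA and healthy controls. Serum from canthus blood (300 × g, 10 min) and synovial homogenate supernatant (PBS, protease inhibitors) assayed by high-sensitivity ELISA; mean ± SD.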
(In general: An ELISA detects its analyte on a solid surface through an enzyme-linked reagent.)

Another data set concerns TNF-α. Description: ELISA of TNF-α in serum and synovial homogenate supernatant of CIA rats. The format is in vivo, female Lewis rats. The following applies: 10 mg/kg intragastrically daily, 21 days. The method, boiled down: as §1
The subject of the next data set is IL-1β. Description: ELISA of IL-1β in serum and synovial homogenate supernatant of CIA rats. The format is in vivo, female Lewis rats. The following applies: 10 mg/kg intragastrically daily, 21 days. The method, boiled down:
as §1

For data set [8] the following is noted: cited from earlier work.

Consider `CS(=O)(=O)Nc1cc2occ(NC=O)c(=O)c2cc1Oc1ccccc1` [raw IGUR, Iguratimod], for which, in data set [1], the “dissolution rate (dissolved/released IGUR)” value amounted to 28.65%. For the same compound, the “relative cell proliferation ratio” value with RA-FLS [2] (160 μg/mL) came out at 83.72 ± 1.41%. In the data set on RA-FLS [2] (320 μg/mL), the “relative cell proliferation ratio” value stood at 80.73 ± 2.14%. The “relative cell migration ratio” value in the data set on RA-FLS [3] is 44.69 ± 1.58%. In addition, the “relative cell invasion ratio” value in the data set on RA-FLS [4] is given as 44.59 ± 2.24%. In addition, in [5], the AUC(0-t) came to 111 µg·h/mL, the peak level (Cmax) was 12.7 µg/mL and the half-life is 3.7 h. In addition, the “body weight vs CIA group” value in data set [6] (13th day of administration) is “significantly higher than in the CIA group”. In addition, the “AI scores vs CIA group” value in data set [6] (16th day of administration) is listed as “significantly lower than in the CIA group”. Further, the “H&E histology of ankle joints vs CIA group” value in data set [7] is “less infiltration of inflammatory cells in the synovial tissue and no obvious bone erosion”. In data set [7] (P < 0.05), the “Mankin's score vs CIA group” value is given as “significantly lower” and the “synovitis score vs CIA group” value is “significantly lower”. Moreover, in data set [7] (saffron O-fixing green staining, Image J, P < 0.05), the “area of ankle cartilage vs CIA group” value is “increased significantly”. The “serum level of IL-6 vs CIA group” value in the data set on IL-6 is on record as “significantly lower than those in the CIA group”. Further, in the data set on TNF-α, the “serum level of TNF-α vs CIA group” value is “significantly lower than those in the CIA group”. In the data set with IL-1β, the “serum level of IL-1β vs CIA group” value was “significantly lower than those in the CIA group”. In data set [8], the “solubility in aqueous solvents” value is reported as “practically insoluble”.

One may read the AUC(0-t) as exposure summed from dosing to a finite time, without extrapolation to infinity. Lower therefore signals less exposure. One may read the Cmax as the highest concentration seen after dosing. What is called half-life is the time needed for the level to fall by half in the phase considered. A lower half-life goes with fast loss.
